Reference: ChEMBL document CHEMBL1131445, “Evaluation of dynamic polar molecular surface area as predictor of drug absorption: comparison with other computational and experimental predictors” (J Med Chem, 1998)

What was measured:
Homo sapiens = species: Homo sapiens; test: Mono layer permeability of human intestinal Caco-2 cells; assay type: ADME, cell-based
How it was run: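 Caco-2 cells at passage 93–105, seeded on polycarbonate filter inserts (0.45 μm pores) and grown 22–32 days. Drug at 1–2 mM final in HBSS with 25 mM Hepes, pH 7.4, added donor side; 37 °C, low and high stirring. Receiver sampled every 4–40 min for HPLC, under sink conditions. Pc derived from Papp across stirring rates, free of the aqueous boundary layer.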

[1] = Distribution coefficient measured in Octanol/buffer (0.15 M KCl); assay type: physicochemical
How it was run: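 Dual-phase titration at 25 °C: 1–2 mg sample plus 1.0 mL n-octanol in 10–15 mL water with 0.15 M KCl. Acidified to pH 2 (0.5 M HCl), then titrated with 0.5 M KOH to pH 11 under nitrogen. log P came from the pKa–pKa' shift via nonlinear regression of difference curves; log D refers to pH 7.4.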

[2] = Dissociation constant of the compound; assay type: physicochemical

| SMILES | Pc (Homo sapiens) [×10⁻⁶ cm/s] | logD [1] | pKa [2] |
| --- | --- | --- | --- |
| C=CCc1ccccc1OCC(O)CNC(C)C (configuration not stated) [ALPRENOLOL] | 242 | 0.85 |  |
| O=C(NCCNCC(O)COc1ccc(CCOCCOCC2CC2)cc1)N1CCC(O)CC1 (configuration not stated) | 0.104 | -0.1 | 8.5 |
| COCCc1ccc(OCC(O)CNC(C)C)cc1 (configuration not stated) [METOPROLOL] | 91.9 | -0.42 |  |
| CC(C)NCC(O)COc1ccc(NC=O)cc1 (configuration not stated) | 3.75 | -1.56 | 9.5 |
| C=CCOc1ccccc1OCC(O)CNC(C)C (configuration not stated) [OXPRENOLOL] | 119.6 | 0.08 | 9.5 |
| CC(=O)Nc1ccc(OCC(O)CNC(C)C)cc1 (configuration not stated) [PRACTOLOL] | 3.46 | -1.31 | 9.5 |
| CC(C)NCC(O)COc1cccc2[nH]ccc12 (configuration not stated) [PINDOLOL] | 54.7 | -0.55 | 9.7 |
| CCC(=O)Nc1ccc(OCC(O)CNC(C)C)cc1 (configuration not stated) | 6.03 | -1.08 | 9.5 |
